According to ChEMBL document CHEMBL1147041, “Modulation of human neural stem cell differentiation in Alzheimer (APP23) transgenic mice by phenserine” (2007):
Calls of active or inactive are those of the source. The calls are words filed in the database; no cut-off is given here.

What was measured:
[1] = Effect on neuronal differentiation of human neural stem cells transplanted in APP23 transgenic mouse hippocampus CA2 region assessed as increase of beta-3 tubulin+/BrdU+ count at 25 mg/kg/day, ip for 14 days; assay type: functional, Neural stem cell; conditions: route intraperitoneal
In short: (§1)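 Mice received daily i.p. drug or saline for 14 days. BrdU-labelled (3 µM, 48 h) fetal human neural stem cells, ≈105 cells, were then injected into the right lateral ventricle with no immunosuppression. Daily injections resumed for 1 week after a 2-day recovery. At 6 weeks, 20 µm coronal sections from paraformaldehyde-perfused brains were double-stained for BrdU plus GFAP or β-III tubulin. Cells were counted bilaterally at ×400 on 4–6 sections per mouse, n = 6–7 per group, and compared by ANOVA.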

[2] = Effect on neuronal differentiation of human neural stem cells transplanted in APP23 transgenic mouse motor cortex region assessed as increase of beta-3 tubulin+/BrdU+ count at 25 mg/kg/day, ip for 14 days; assay type: functional, Neural stem cell; conditions: route intraperitoneal; in short: as §1
[3] = Effect on neuronal differentiation of human neural stem cells transplanted in APP23 transgenic mouse somatosensory region assessed as increase of beta-3 tubulin+/BrdU+ count at 25 mg/kg/day, ip for 14 days; assay type: functional, Neural stem cell; conditions: route intraperitoneal; in short: as §1
[4] = Effect on neuronal differentiation of human neural stem cells transplanted in wild type mouse hippocampus CA1 region assessed as increase of beta-3 tubulin+/BrdU+ count at 25 mg/kg/day, ip for 14 days; assay type: functional, Neural stem cell; conditions: route intraperitoneal; in short: as §1
Mus musculus [5] = assay: Decrease in amyloid precursor protein expression in APP23 transgenic mouse hippocampus at 25 mg/kg/day, ip for 14 days by Western blot relative to control; assay type: functional; set-up: scale not given: the % may be the effect or the level left; conditions: route intraperitoneal
Mus musculus [6] = assay: Decrease in amyloid precursor protein expression in APP23 transgenic mouse cerebral cortices at 25 mg/kg/day, ip for 14 days by Western blot relative to control; assay type: functional, organism-based
Mus musculus [7] = assay: Decrease in amyloid precursor protein expression in wild type mouse cerebral cortices at 25 mg/kg/day, ip for 14 days by Western blot relative to control; assay type: functional, organism-based
Mus musculus [8] = assay: Decrease in glial fibrillary acidic protein expression in APP23 transgenic mouse hippocampus at 25 mg/kg/day, ip for 14 days by Western blot relative to control; assay type: functional; set-up: scale not given: the % may be the effect or the level left; conditions: route intraperitoneal
[9] = Effect on glial differentiation of human neural stem cells transplanted in APP23 transgenic mouse hippocampus assessed as reduction of GFAP+/BrdU+ count at 25 mg/kg/day, ip for 14 days by fluorescent immunohistochemistry; assay type: functional, Neural stem cell; set-up: scale not given: the % may be the effect or the level left; conditions: route intraperitoneal; in short: as §1
[10] = Effect on neuronal differentiation of human neural stem cells transplanted in APP23 transgenic mouse hippocampus CA1 region assessed as increase of beta-3 tubulin+/BrdU+ count at 25 mg/kg/day, ip for 14 days; assay type: functional, Neural stem cell; conditions: route intraperitoneal; in short: as §1

Structure (SMILES): CN1CC[C@]2(C)c3cc(OC(=O)Nc4ccccc4)ccc3N(C)C12 (stereo not given in full)
- Activity [1]: 32%
- Activity [2]: 32%
- Activity [3]: 32%
- Activity [4]: 40%
- Activity (Mus musculus [5]): 38%
- Activity (Mus musculus [6]): Active
- Activity (Mus musculus [7]): Active
- Activity (Mus musculus [8]): 36%
- Activity [9]: 28%
- Activity [10]: 32%
